Columns and labels:
Format in all cases: cell-based
[1] = biological target: T1, Thymidylate kinase (Homo sapiens, UniProt P23919); test: Concentration required to reduce Thymidylate kinase rate by 50% in human blast cells
T1 sequence (P23919 whole entry): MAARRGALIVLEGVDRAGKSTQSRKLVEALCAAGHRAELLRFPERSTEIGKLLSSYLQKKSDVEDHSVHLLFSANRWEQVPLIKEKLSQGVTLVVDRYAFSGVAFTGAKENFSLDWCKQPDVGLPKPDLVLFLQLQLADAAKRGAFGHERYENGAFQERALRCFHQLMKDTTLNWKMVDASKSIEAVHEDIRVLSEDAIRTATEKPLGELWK
Method in brief: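 Enzyme: dialyzed extract of blast cells from an acute myeloid leukemia patient. Data were fitted by nonlinear least-squares regression to response = a + b ln[inhibitor], error weighting 1/(γ+γ)^2, and the IC50 was derived from the fit.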

[2] = Concentration required to reduce thymidine kinase rate by 50% in L1210 cells
Method in brief: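 Cytoplasmic isoenzyme affinity-purified from L1210 cells. Reaction: 1 mM ATP, 1 mM MgCl2, 10 μM [3H]thymidine (150 μCi/μmol), 5% sucrose, 40 mM Tris pH 7.8. Inhibitor ranged 0-500 μM. Inhibitor concentrations were verified by UV absorbance at 260 nm.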

[3] = Concentration required to reduce Ribonucleotide reductase rate by 50% in L1210 cells
Method in brief: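 Enzyme: crude L1210 extract brought to pH 5.2 with 1 M acetic acid; the precipitate was dissolved in 50 mM Tris-HCl pH 8.0. CDP reductase activity was measured by a published method. Data were fitted by nonlinear least-squares regression to response = a + b ln[inhibitor] with weighted error, and the IC50 was taken from the fit.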

| SMILES | IC50 [1] [µM] | IC50 [2] [µM] | IC50 [3] [µM] |
| --- | --- | --- | --- |
| Cc1cn(C2C[C@H](O)[C@@H](COP(=O)(O)OP(=O)(O)OP(=O)(O)OP(=O)(O)OP(=O)(O)OP(=O)(O)OC[C@H]3OC(n4cnc5c(N)ncnc54)[C@H](O)[C@@H]3O)O2)c(=O)[nH]c1=O (some centres undefined) | 6 | – | 20 |
| Cc1cn(C2C[C@H](O)[C@@H](COP(=O)(O)CP(=O)(O)OP(=O)(O)OC[C@H]3OC(n4cnc5c(N)ncnc54)[C@H](O)[C@@H]3O)O2)c(=O)[nH]c1=O (some centres undefined) | 730 | > 500 | 460 |
| Nc1ncnc2c1ncn2C1O[C@H](COP(=O)(O)OP(=O)(O)OP(=O)(O)OP(=O)(O)OP(=O)(O)OC[C@H]2OC(n3cnc4c(N)ncnc43)[C@H](O)[C@@H]2O)[C@@H](O)[C@H]1O (some centres undefined) | > 1000 | – | – |
| Cc1cn(C2C[C@H](O)[C@@H](COP(=O)(O)OP(=O)(O)OP(=O)(O)OC[C@H]3OC(n4cnc5c(N)ncnc54)[C@H](O)[C@@H]3O)O2)c(=O)[nH]c1=O (some centres undefined) | 1230 | > 500 | > 500 |
| Cc1cn(C2C[C@H](O)[C@@H](COP(=O)(O)CP(=O)(O)OP(=O)(O)OP(=O)(O)OC[C@H]3OC(n4cnc5c(N)ncnc54)[C@H](O)[C@@H]3O)O2)c(=O)[nH]c1=O (some centres undefined) | 340 | 17 | 300 |

Continued by falling IC50 [1], values first:

| IC50 [1] [µM] | IC50 [2] [µM] | IC50 [3] [µM] | SMILES |
| --- | --- | --- | --- |
| 290 | 15 | 77 | Cc1cn([C@H]2C[C@H](O)[C@@H](CO[P@@](=O)(O)O[P@@](=O)(O)O[P@@](=O)(O)O[P@@](=O)(O)OC[C@H]3O[C@@H](n4cnc5c(N)ncnc54)[C@H](O)[C@@H]3O)O2)c(=O)[nH]c1=O |
| 8 | 2.5 | 14 | Cc1cn([C@H]2C[C@H](O)[C@@H](COP(=O)(O)OP(=O)(O)OP(=O)(O)OP(=O)(O)OP(=O)(O)OC[C@H]3O[C@@H](n4cnc5c(N)ncnc54)[C@H](O)[C@@H]3O)O2)c(=O)[nH]c1=O |
| 6 | 9.2 | 130 | Cc1cn(C2C[C@H](O)[C@@H](COP(=O)(O)CP(=O)(O)OP(=O)(O)OP(=O)(O)OP(=O)(O)OC[C@H]3OC(n4cnc5c(N)ncnc54)[C@H](O)[C@@H]3O)O2)c(=O)[nH]c1=O (some centres undefined) |
| 4 | 19.7 | 230 | Cc1cn(C2C[C@H](O)[C@@H](COP(=O)(O)CP(=O)(O)OP(=O)(O)OP(=O)(O)OP(=O)(O)OP(=O)(O)OC[C@H]3OC(n4cnc5c(N)ncnc54)[C@H](O)[C@@H]3O)O2)c(=O)[nH]c1=O (some centres undefined) |

Source: ChEMBL document CHEMBL1124145, “Dinucleotide analogues as inhibitors of thymidine kinase, thymidylate kinase, and ribonucleotide reductase” (J Med Chem, 1988)
